Assay results reported in ChEMBL document CHEMBL6071158, “Design, synthesis, and in vitro biological evaluation of meta-sulfonamidobenzamide-based antibacterial LpxH inhibitors” (Eur J Med Chem, 2024).
≈ marks a conversion by molar mass, not a printed value.

Columns and labels:
[1] = Hemolysis activity in human RBC cells assessed as effect on hemolysis relative to control; format: toxicity, cell-based, Erythrocyte; conditions: human red blood cells, read-out: Activity
Escherichia coli [2] = assay: Antibacterial activity against efflux pump-deficient delta tolC Escherichia coli ATCC 25922 assessed as bacterial growth inhibition incubated for 16 to 20 hrs by Mueller-Hinton broth based two-fold serial dilution method; format: functional; conditions: time 16-20 hrs
[3] = Cytotoxicity against human HepG2 cells assessed as inhibition of cells incubated for 72 hrs by fluorometric microculture analysis; format: toxicity, cell-based
Method in brief: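 HepG2 (mycoplasma-free, ≤20 passages, DMEM + 10 % FBS + pen/strep) seeded 4000/well, cultured overnight, then exposed 72 h at 37 °C, 5 % CO₂ to nine two-fold dilutions in duplicate, top 100 µM. Viability by fluorescein diacetate hydrolysis (0.5 µg/ml FDA, 50 min, ex 475/em 520 nm); survival index vs control; IC50 by non-linear regression of log concentration-effect curves. Bortezomib 2 µM positive control.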

Escherichia coli [4] = assay: Antibacterial activity against wild type Escherichia coli ATCC 25922 incubated for 16 to 20 hrs by Mueller-Hinton broth based two-fold serial dilution method; format: functional; conditions: time 16-20 hrs
hERG (KCNH2) [5] = biological target: T1, hERG (KCNH2) (Homo sapiens, UniProt Q12809); assay: Inhibition of hERG expressed in CHO cells at 30 uM by automated patch clamp analysis relative to control; format: toxicity, cell-based; conditions: CHO cells that express hERG
T1 sequence (Q12809 whole entry): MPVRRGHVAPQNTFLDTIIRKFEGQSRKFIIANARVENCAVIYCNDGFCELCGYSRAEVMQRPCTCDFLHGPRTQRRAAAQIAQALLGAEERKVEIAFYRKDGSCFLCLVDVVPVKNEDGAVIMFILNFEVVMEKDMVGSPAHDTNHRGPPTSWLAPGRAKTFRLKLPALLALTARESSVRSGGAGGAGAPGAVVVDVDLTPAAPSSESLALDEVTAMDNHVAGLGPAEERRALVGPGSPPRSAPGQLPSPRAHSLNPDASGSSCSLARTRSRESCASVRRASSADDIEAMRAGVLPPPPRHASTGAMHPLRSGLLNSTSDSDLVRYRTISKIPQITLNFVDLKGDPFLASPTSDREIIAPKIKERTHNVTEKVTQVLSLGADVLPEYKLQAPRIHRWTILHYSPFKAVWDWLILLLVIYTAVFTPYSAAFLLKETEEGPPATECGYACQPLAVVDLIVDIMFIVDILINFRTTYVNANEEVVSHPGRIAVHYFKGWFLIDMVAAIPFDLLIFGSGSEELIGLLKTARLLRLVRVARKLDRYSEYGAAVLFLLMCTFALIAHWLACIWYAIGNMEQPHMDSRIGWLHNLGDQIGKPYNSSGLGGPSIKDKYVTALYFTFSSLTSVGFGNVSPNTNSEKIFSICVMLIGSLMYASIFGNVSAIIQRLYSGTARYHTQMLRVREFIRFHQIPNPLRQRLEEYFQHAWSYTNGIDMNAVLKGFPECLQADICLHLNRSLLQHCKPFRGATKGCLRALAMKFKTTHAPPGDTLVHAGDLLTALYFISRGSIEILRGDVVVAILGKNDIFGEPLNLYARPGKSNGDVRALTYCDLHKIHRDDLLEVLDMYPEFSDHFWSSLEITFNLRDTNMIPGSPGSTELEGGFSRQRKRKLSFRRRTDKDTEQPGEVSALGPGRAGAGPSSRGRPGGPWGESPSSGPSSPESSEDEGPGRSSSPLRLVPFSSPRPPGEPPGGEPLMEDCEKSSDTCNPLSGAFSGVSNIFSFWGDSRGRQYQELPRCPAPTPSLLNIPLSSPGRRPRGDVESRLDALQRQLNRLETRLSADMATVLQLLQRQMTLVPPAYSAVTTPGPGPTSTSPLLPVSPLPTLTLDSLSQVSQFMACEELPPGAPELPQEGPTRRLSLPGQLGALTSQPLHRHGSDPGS
Method in brief: (§1)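 Stably expressing CHO-KV11.1 cells, automated whole-cell population patch clamp (10 cells) at 22 °C; vehicle baseline (0.43 % DMSO) then two cumulatively rising concentrations, 30 s exposure. Holding −80 mV, steps in 10 mV increments to 50 mV for 5 s, tail current at −50 mV (peak in first 90 ms, leak-subtracted); protocol every 150 s; triplicate, mean ± SEM.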

Klebsiella pneumoniae [6] = assay: Antibacterial activity against wild type Klebsiella pneumoniae ATCC 13883 assessed as of bacterial growth incubated for 16 to 20 hrs by Mueller-Hinton broth based two-fold serial dilution method
Escherichia coli [7] = assay: Inhibition of Escherichia coli LpXH enzyme at 100 nM by colorimetric coupled enzymatic analysis relative to control
Method in brief: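 AaLpxE-coupled assay: E. coli LpxH 0.1 nM and UDP-DAGn 20 µM (final) in 20 mM Tris-HCl pH 8.0, BSA, 0.02 % Triton X-100, 1 mM MnCl₂, 1 mM DTT, 10 % DMSO; inhibitor pre-incubated with enzyme 10 min, reaction 30 min at 37 °C, EDTA quench, then LpxE 30 min; released phosphate by malachite green at 620 nm vs phosphate standard; triplicate.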

hERG (KCNH2) [8] = biological target: T1, hERG (KCNH2); assay: Inhibition of hERG expressed in CHO cells at 10 uM by automated patch clamp analysis relative to control; format: toxicity, cell-based; conditions: CHO cells that express hERG; method in brief: as §1
Escherichia coli [9] = assay: Antibacterial activity against efflux-defective Escherichia coli delta tolC ATCC 25922; format: functional
Klebsiella pneumoniae [10] = assay: Antibacterial activity against Klebsiella pneumonia ATCC 13883 assessed as viable colonies measured after 18 to 20 hrs by Mueller-Hinton II broth assay; format: functional; conditions: time 18-20 hrs
Escherichia coli [11] = assay: Antibacterial activity against Escherichia coli ATCC 25922 assessed as viable colonies measured after 18 to 20 hrs by Mueller-Hinton II broth assay; format: functional; conditions: time 18-20 hrs

| MIC (Escherichia coli [2]) | MIC (Escherichia coli [4]) | MIC (Klebsiella pneumoniae [6]) | inhibition (Escherichia coli [7]) | MIC (Escherichia coli [9]) | MIC (Klebsiella pneumoniae [10]) | MIC (Escherichia coli [11]) | SMILES | hemolysis [1] | IC50 at 72 h [3] | inhibition at 30 µM (hERG (KCNH2) [5]) | inhibition at 10 µM (hERG (KCNH2) [8]) |
| --- | --- | --- | --- | --- | --- | --- | --- | --- | --- | --- | --- |
| 0.5 µg/mL (≈ 0.779 µM) | 8 µg/mL (≈ 12.5 µM) | 4 µg/mL (≈ 6.23 µM) | 63% | – | – | – | Cc1cc(C#N)nc(N2CCN(S(=O)(=O)c3ccc(NC(=O)c4cc(CNCCCN)cc(NS(C)(=O)=O)c4)cc3)CC2)n1 | 0.08% | > 100 µM | 9% | 3% |
| 0.5 µg/mL (≈ 0.78 µM) | 8 µg/mL (≈ 12.5 µM) | 4 µg/mL (≈ 6.24 µM) | 80% | – | – | – | Cc1cc(C#N)nc(N2CCN(S(=O)(=O)c3ccc(NC(=O)c4cc(NS(C)(=O)=O)nc(N5CC(CN)C5)c4)cc3)CC2)n1 | 0.12% | > 100 µM | 0% | 1% |
| 0.125 µg/mL (≈ 0.209 µM) | 64 µg/mL (≈ 107 µM) | – | – | – | – | – | CN(c1cccc(C(=O)Nc2ccc(S(=O)(=O)N3CCN(c4cc(Cl)cc(Cl)c4)CC3)cc2)c1)S(C)(=O)=O | – | – | – | – |
| 0.5 µg/mL (≈ 0.803 µM) | 64 µg/mL (≈ 103 µM) | 16 µg/mL (≈ 25.7 µM) | 86% | – | – | – | Cc1cc(C#N)nc(N2CCN(S(=O)(=O)c3ccc(NC(=O)c4cc(C=C5CNC5)cc(NS(C)(=O)=O)c4)cc3)CC2)n1 | 0.17% | > 100 µM | 24% | 4% |
| – | – | – | – | 0.25 µg/mL (≈ 0.551 µM) | – | – | CC(=O)N1CCc2cc(S(=O)(=O)N3CCN(c4cccc(C(F)(F)F)c4)CC3)ccc21 | – | – | – | – |
| 0.25 µg/mL (≈ 0.391 µM) | 64 µg/mL (≈ 100 µM) | 32 µg/mL (≈ 50 µM) | 92% | – | – | – | Cc1cc(C#N)nc(N2CCN(S(=O)(=O)c3ccc(NC(=O)c4cc(NS(C)(=O)=O)cc(N5CC(CN)C5)c4)cc3)CC2)n1 | 0.12% | > 100 µM | 9% | 5% |
| ≤ 0.125 µg/mL | 8 µg/mL (≈ 13.5 µM) | 4 µg/mL (≈ 6.77 µM) | 54% | – | – | – | Cc1cc(C#N)nc(N2CCN(S(=O)(=O)c3ccc(NC(=O)c4cc(Cl)nc(NS(C)(=O)=O)c4)cc3)CC2)n1 | 0.02% | > 50 µM | 0% | 2% |
| 0.125 µg/mL (≈ 0.225 µM) | 4 µg/mL (≈ 7.2 µM) | 2 µg/mL (≈ 3.6 µM) | 75% | – | – | – | Cc1cc(C#N)nc(N2CCN(S(=O)(=O)c3ccc(NC(=O)c4cccc(NS(C)(=O)=O)c4)cc3)CC2)n1 | 0.05% | – | 12% | 3% |
| – | 1 µg/mL (≈ 1.67 µM) | – | – | – | – | – | CN(c1ccccc1C(=O)Nc1ccc(S(=O)(=O)N2CCN(c3cc(Cl)cc(Cl)c3)CC2)cc1)S(C)(=O)=O | – | – | – | – |
| 0.25 µg/mL (≈ 0.382 µM) | 16 µg/mL (≈ 24.5 µM) | 4 µg/mL (≈ 6.12 µM) | 89% | – | – | – | Cc1cc(C#N)nc(N2CCN(S(=O)(=O)c3ccc(NC(=O)c4cc(CN5CC(CN)C5)cc(NS(C)(=O)=O)c4)cc3)CC2)n1 | 0.06% | – | 7% | 4% |
| – | 0.3 µg/mL (≈ 0.491 µM) | – | – | – | – | – | NC(=O)[C@H]1CC[C@H](C(F)(F)c2cc(Cl)nc(N3CCN(S(=O)(=O)c4ccc(N5C[C@@H](N)CC5=O)cc4)CC3)c2)CC1 | – | – | – | – |
| 0.125 µg/mL (≈ 0.214 µM) | 4 µg/mL (≈ 6.85 µM) | – | – | – | – | – | CS(=O)(=O)Nc1cccc(C(=O)Nc2ccc(S(=O)(=O)N3CCN(c4cc(Cl)cc(Cl)c4)CC3)cc2)c1 | – | – | – | – |
| – | 64 µg/mL (≈ 110 µM) | – | – | – | – | – | CS(=O)(=O)Nc1ccccc1C(=O)Nc1ccc(S(=O)(=O)N2CCN(c3cc(Cl)cc(Cl)c3)CC2)cc1 | – | – | – | – |
| ≤ 0.125 µg/mL | 2 µg/mL (≈ 2.99 µM) | 0.5 µg/mL (≈ 0.749 µM) | 71% | – | – | – | Cc1cc(C#N)nc(N2CCN(S(=O)(=O)c3ccc(NC(=O)c4cc(CN5CC(CN)C5)ccc4N(C)S(C)(=O)=O)cc3)CC2)n1 | 0.13% | 54 µM | 16% | 5% |
| ≤ 0.125 µg/mL | 2 µg/mL (≈ 3.05 µM) | 1 µg/mL (≈ 1.52 µM) | 69% | – | – | – | Cc1cc(C#N)nc(N2CCN(S(=O)(=O)c3ccc(NC(=O)c4cc(CNCCCN)ccc4N(C)S(C)(=O)=O)cc3)CC2)n1 | 0.06% | 55 µM | 11% | 4% |
| ≤ 0.125 µg/mL | 2 µg/mL (≈ 2.99 µM) | 0.5 µg/mL (≈ 0.749 µM) | 100% | – | 0.5 µg/mL (≈ 0.749 µM) | 2 µg/mL (≈ 2.99 µM) | Cc1cc(C#N)nc(N2CCN(S(=O)(=O)c3ccc(NC(=O)c4cc(CNC[C@H]5C[C@@H]5N)ccc4N(C)S(C)(=O)=O)cc3)CC2)n1 | 0.35% | 47 µM | 28% | 9% |
| ≤ 0.125 µg/mL | 2 µg/mL (≈ 3.51 µM) | 2 µg/mL (≈ 3.51 µM) | 100% | – | – | – | Cc1cc(C#N)nc(N2CCN(S(=O)(=O)c3ccc(NC(=O)c4ccccc4N(C)S(C)(=O)=O)cc3)CC2)n1 | 0.05% | 29 µM | 24% | 14% |
